Type in all cases: cell-based
Data set [1] deals with Plasmodium falciparum D6 (CQ-sensitive). To be noted: D6, read-out: In vitro activity (IC50 nM) D6.
For data set [2], the system named is Plasmodium falciparum 7G8 (MDR strain with New World genetic background). To be noted: 7G8, read-out: In vitro activity (IC50 nM) 7G8.
The subject of data set [3] is Plasmodium falciparum Dd2 (MDR strain with Old World genetic background). To be noted: DD2, read-out: In vitro activity (IC50 nM) Dd2.
The subject of a further data set is HepG2 cells. The experiment in a line: HepG2 cytotoxicity assay. To be noted: Homo sapiens, HepG2, read-out: Cytotoxicity (nM) vs. HepG2. The procedure, abridged:
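HepG2 cells kept in RPMI-1640 with 10% FBS (37 °C, 5% CO2) were seeded at 2 × 10^4/well and left to attach overnight. Test compound (10 mM DMSO stock) was serially diluted in medium and applied for 24–36 h. Cells then had fresh medium for 24 h more, then resazurin (final 10 μM) for 3 h. Fluorescence read at ex 560/em 590 nm. IC50 from nonlinear logistic regression.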

Data set [4] deals with panel of Plasmodium falciparum malaria parasites. To be noted: for antimalarial activity against all tested strains (in words): D6, Dd2, 7G8 strains; for therapeutic index (the ratio of cytotoxicity to antimalarial therapeutic efficacy): HepG2 cytotoxicity vs antimalarial IC50.

Consider `COc1ccc2c(=O)c3cc(OC(F)(F)F)ccc3[nH]c2c1` [2d, 6-Methoxy-2-(trifluoromethoxy)acridin-9(10H)-one], for which the IC50 (commonly the concentration at which inhibition is half-maximal) in data set [1] is 0.103 nM; in data set [2] it was 1.51 nM; in data set [3], 1.1 nM. Besides, in the data set on HepG2 cells, the CC50 is above 200000 nM. For the same compound, the “antimalarial activity against all tested strains (in words)” value (from here on “antimalarial activity”) in data set [4] is “excellent activity”. The “therapeutic index (the ratio of cytotoxicity to antimalarial therapeutic efficacy)” value in data set [4] is “high”.

With `COc1ccc2c(=O)c3cc(Oc4ccc(Cl)cc4)ccc3[nH]c2c1` [2e, 2-(4-Chlorophenoxy)-6-methoxyacridin-9(10H)-one], the IC50 turned out to be 8.84 nM in data set [1], 13.5 nM in data set [2] and 11.7 nM in data set [3]. In addition, the CC50 in the data set on HepG2 cells was above 200000 nM. The “antimalarial activity” value in data set [4] is recorded as “excellent activity”. The “therapeutic index (the ratio of cytotoxicity to antimalarial therapeutic efficacy)” value in data set [4] is given as “high”.

Regarding `COc1ccc2c(=O)c3cccc(OC(F)(F)F)c3[nH]c2c1` [2f, 3-Methoxy-5-(trifluoromethoxy)acridin-9(10H)-one], the IC50 was 782 nM in data set [1], 1140 nM in data set [2] and 753 nM in data set [3]. The CC50 in the data set on HepG2 cells was above 200000 nM.

On to `COc1ccc2c(=O)c3cc(S(=O)(=O)C(F)(F)F)ccc3[nH]c2c1` [2g, 6-Methoxy-2-((trifluoromethyl)sulfonyl)acridin-9(10H)-one], for which the results for the IC50 in data set [1], in data set [2] and in data set [3] were 11.6 nM, 22.2 nM and 11.6 nM, respectively. For the same compound, the CC50 in the data set with HepG2 cells is above 200000 nM. Also, in data set [4], the “antimalarial activity” value is “excellent activity”. For the same compound, in data set [4], the “therapeutic index (the ratio of cytotoxicity to antimalarial therapeutic efficacy)” value was “high”.

In the case of `COc1ccc2c(=O)c3cc(C#N)ccc3[nH]c2c1` [2i, 6-Methoxy-9-oxo-9,10-dihydroacridine-2-carbonitrile], the results for the IC50 in data set [1], in data set [2] and in data set [3] were 100 nM, 228 nM and 177 nM, respectively. The CC50 in the data set on HepG2 cells was above 200000 nM.

In the case of `COc1ccc2c(=O)c3cc([N+](=O)[O-])ccc3[nH]c2c1` [2j, 6-Methoxy-2-nitroacridin-9(10H)-one], the IC50 was 84.1 nM in data set [1], 35 nM in data set [2] and 98.1 nM in data set [3]. For the same compound, in the data set with HepG2 cells, the CC50 is above 200000 nM.

For the compound `CCN(CC)CCn1c2ccc([N+](=O)[O-])cc2c(=O)c2ccc(OC)cc21` [2l, 10-(2-(Diethylamino)ethyl)-6-methoxy-2-nitroacridin-9(10H)-one], the IC50 in data set [1] amounted to 405 nM; in data set [2], 462 nM; in data set [3] it was 684 nM. Further, the CC50 in the data set on HepG2 cells is 12300 nM.

Turning to `COc1ccc2c(=O)c3c(F)c(F)c(F)c(F)c3[nH]c2c1` [2n, 1,2,3,4-Tetrafluoro-6-methoxyacridin-9(10H)-one], the IC50 in data set [1] was 257 nM; in data set [2] it was 41.8 nM; in data set [3] it was 325 nM. Moreover, the CC50 with HepG2 cells was above 200000 nM.

Regarding `COc1ccc2[nH]c3ccc(OC(F)(F)F)cc3c(=O)c2c1` [2o, 2-Methoxy-7-(trifluoromethoxy)acridin-9(10H)-one], the IC50 in data set [1] worked out at 632 nM; in data set [2] it was 437 nM; in data set [3] it was 425 nM. Besides, the CC50 in the data set with HepG2 cells was above 200000 nM.

In the case of `COc1ccc2[nH]c3ccc(Oc4ccc(Cl)cc4)cc3c(=O)c2c1` [2p, 2-(4-Chlorophenoxy)-7-methoxyacridin-9(10H)-one], the IC50 in data set [1] worked out at 573 nM; in data set [2], 911 nM; in data set [3] it was 513 nM. Moreover, in the data set with HepG2 cells, the CC50 is above 200000 nM.

On to `COc1ccc2[nH]c3c(OC(F)(F)F)cccc3c(=O)c2c1` [2q, 2-Methoxy-5-(trifluoromethoxy)acridin-9(10H)-one], for which the IC50 in data set [1] is 1490 nM; in data set [2], above 2500 nM; in data set [3], 1680 nM. Besides, the CC50 with HepG2 cells is above 200000 nM.

Take `COc1ccc2[nH]c3ccc(C#N)cc3c(=O)c2c1` [2r, 7-Methoxy-9-oxo-9,10-dihydroacridine-2-carbonitrile]: the IC50 in data set [1] was 983 nM; in data set [2], above 2500 nM; in data set [3], 932 nM. In the data set with HepG2 cells, the CC50 is above 200000 nM.

`COc1ccc2[nH]c3cc(F)cc(F)c3c(=O)c2c1` [2s, 1,3-Difluoro-7-methoxyacridin-9(10H)-one]: the IC50 is 0.05 nM in data set [1], 0.2 nM in data set [2] and 0.29 nM in data set [3]. Further, the CC50 in the data set with HepG2 cells was above 200000 nM. Further, the “antimalarial activity” value in data set [4] was “excellent activity”. Also, in data set [4], the “therapeutic index (the ratio of cytotoxicity to antimalarial therapeutic efficacy)” value is “high”.

Regarding `COc1ccc2[nH]c3c(F)c(F)c(F)c(F)c3c(=O)c2c1` [2t, 1,2,3,4-Tetrafluoro-7-methoxyacridin-9(10H)-one], the IC50 in data set [1] is above 2500 nM; in data set [2], 393 nM; in data set [3], 1950 nM. The CC50 in the data set with HepG2 cells was above 200000 nM.

For the compound `O=c1c2cc(OCCCl)ccc2[nH]c2cc(F)cc(F)c12` [2u, 7-(2-Chloroethoxy)-1,3-difluoroacridin-9(10H)-one], the IC50 in data set [1] was 11.6 nM; in data set [2], 1.22 nM; in data set [3], 0.91 nM. Besides, the CC50 with HepG2 cells is above 200000 nM. For the same compound, in data set [4], the “antimalarial activity” value is “excellent activity”. Besides, the “therapeutic index (the ratio of cytotoxicity to antimalarial therapeutic efficacy)” value in data set [4] was “high”.

As to `COc1cccc2c(=O)c3cc(OC(F)(F)F)ccc3[nH]c12` [2v, 5-Methoxy-2-(trifluoromethoxy)acridin-9(10H)-one], the IC50 in data set [1] was determined as 27.7 nM; in data set [2] it was 46.3 nM; in data set [3] it was 15.5 nM. Besides, the CC50 in the data set on HepG2 cells worked out at 139000 nM. Moreover, the “antimalarial activity” value in data set [4] was “excellent activity”. In addition, the “therapeutic index (the ratio of cytotoxicity to antimalarial therapeutic efficacy)” value in data set [4] is given as “high”.

As for `Cc1ccc2[nH]c3ccc(OC(F)(F)F)cc3c(=O)c2c1` [2w, 2-Methyl-7-(trifluoromethoxy)acridin-9(10H)-one], the IC50 in data set [1] is 63.1 nM; in data set [2], 109 nM; in data set [3] it was 49.2 nM. Besides, the CC50 in the data set with HepG2 cells is above 200000 nM.

As for `O=c1c2cc(OC(F)(F)F)ccc2[nH]c2cc3ccccc3cc12` [2x, 2-(Trifluoromethoxy)benzo[b]acridin-12(5H)-one], the IC50 in data set [1] came to 7.03 nM; in data set [2], 16.5 nM; in data set [3], 0.563 nM. The CC50 in the data set on HepG2 cells is above 200000 nM. The “antimalarial activity” value in data set [4] is given as “excellent activity”. Moreover, the “therapeutic index (the ratio of cytotoxicity to antimalarial therapeutic efficacy)” value in data set [4] is “high”.

Turning to `O=C1C(O)=C([C@H]2CC[C@H](c3ccc(Cl)cc3)CC2)C(=O)c2ccccc21` [ATV, atovaquone, reference compound], the IC50 in data set [1] and in data set [3] was 0.1 nM each time.

In the case of `CCN(CC)CCCC(C)Nc1ccnc2cc(Cl)ccc12` (centres unmarked) [CQ, chloroquine, reference compound], the IC50 in data set [2] was found to be 172 nM.

For the origin of these results see publication PMC8939876 (RSC Advances, 2019).
